Results on four compounds are retold here after article PMC3766433 (Journal of neurochemistry, 2013).

What all share (assay type): binding
Assay [1] deals with T1, Munc13-1 C1 (WT) (Rattus norvegicus, UniProt Q62768). Put plainly: intrinsic fluorescence quenching, logistic fit. The gist of the method:
(§1)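 GST-fused Munc13-1 C1 domain (wild type or Glu-582 mutant) was expressed in E. coli BL21 DE3 gold, affinity-purified and thrombin-cleaved. Protein was held at 1 μM in 50 mM Tris, 100 mM NaCl, pH 7.4. Alcohols were added neat or from a 0.25 M DMSO stock, at 1–250, 1–150 or 1–5 mM depending on the alcohol. After 15 min incubation, samples were excited at 280 nm. Emission at 348–350 nm was buffer-corrected and fitted to a logistic equation; runs were done in triplicate.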

The target of assay [2] is T1, Munc13-1 C1 (WT). Briefly: photolabeling, LC-MS/MS. As to conditions: covalent (photoaffinity), site Glu-582.
Assay [3] concerns the target Munc13-1 C1 (WT) (Rattus norvegicus, UniProt Q62768, E582L). Briefly: intrinsic fluorescence quenching, logistic fit. The gist of the method:
as §1

For assay [4], the target named is Munc13-1 C1 (WT) (Rattus norvegicus, UniProt Q62768, E582H). Put plainly: intrinsic fluorescence quenching, logistic fit. The gist of the method:
as §1

For assay [5], the target named is Munc13-1 C1 (WT) (Rattus norvegicus, UniProt Q62768, E582A). Briefly: intrinsic fluorescence quenching, logistic fit. The gist of the method: as §1

What is called EC50 is the concentration that produces a half-maximal response. The low end stands for a more potent agent, the high end for a less potent agent. For `CCO` [Ethanol], the EC50 in assay [1] was 51.7 ± 2.8 mM.
For `CC1(CCO)N=N1` [3-azibutanol], the “photolabeling, LC-MS/MS; fluorescence quenching” value in assay [2] was 3-azibutanol labeled the Munc13-1 C1 at the Glu-582 site.
With `CCCCO` [Butanol], the EC50 turned out to be 70.5 ± 1.8 mM in assay [3], 25.8 ± 1.1 mM in assay [1], 75.3 ± 1.9 mM in assay [4] and 59.9 ± 0.9 mM in assay [5].
Turning to `CCCCCCCCO` [Octanol], the EC50 in assay [3] was determined as 3.3 ± 0.06 mM; in assay [1], 0.7 ± 0.03 mM; in assay [4], 1.1 ± 0.07 mM; in assay [5], 2.6 ± 0.2 mM.
